Source: publication PMC11923060 (Scientific Reports, 2025)

Legend:
[1] = tested on: testes; experiment: Immunofluorescence of tight junction proteins in testicular tissue; format: in vivo, Kunming mice; conditions: Days 20 and 40, + LPS, compared to the LPS group, n = 10 mice/group
[2] = tested on: testes; experiment: Western blot of junction proteins in testicular tissue; format: in vivo, Kunming mice; conditions: Days 20 and 40, + LPS, vs LPS group, n = 10 mice/group
Outline: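 Male Kunming mice (8–10 wk), n = 10/group, gavaged with test peptide 0.5 mg/kg or antibiotic control 25 mg/kg in 200 µL saline for 20 d (10 doses) or 40 d (20 doses), then one i.p. LPS 5 mg/kg; killed 24 h later. ~100 mg testis homogenized in RIPA/protease inhibitors; PVDF blocked in skim milk 2 h, primary antibody overnight 4 °C, secondary 2 h, ECL.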

Substance: polymyxin B
- expression of Claudin-1 (immunofluorescence) [1]: significant increases
- expression of N-cadherin (immunofluorescence) [1]: significant increases
- protein expression of TWIST1 (Western blot) [2]: significantly inhibited
